According to ChEMBL document CHEMBL3860041, “Synthesis, biological evaluation and molecular modeling study of some new methoxylated 2-benzylthio-quinazoline-4(3H)-ones as nonclassical antifolates” (Bioorg Med Chem Lett, 2016):
pIC50: −log10 of the molar value.

Legend:
[1] = Growth inhibition of human MALME-3M cells at 10 uM after 48 hrs by SRB assay relative to control; assay type: functional; settings: read-out: GI
How it was run: (§1)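 NCI 60-cell-line panel, nine tumor subpanels; compounds tested at a single dose of 10 μM in the primary screen.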

[2] = Growth inhibition of human HCT15 cells at 10 uM after 48 hrs by SRB assay relative to control; assay type: functional; settings: HCT-15, 48 h, read-out: GI; how it was run: as §1
[3] = Growth inhibition of human RPMI8226 cells at 10 uM after 48 hrs by SRB assay relative to control; assay type: functional; settings: RPMI-8226, 48 h, read-out: GI; how it was run: as §1
[4] = Growth inhibition of human PC3 cells at 10 uM after 48 hrs by SRB assay relative to control; assay type: functional; settings: PC-3, 48 h, read-out: GI; how it was run: as §1
[5] = Growth inhibition of human IGROV1 cells at 10 uM after 48 hrs by SRB assay relative to control; assay type: functional; settings: IGROV-1, 48 h, read-out: GI; how it was run: as §1
[6] = Growth inhibition of human MDA-MB-435 cells at 10 uM after 48 hrs by SRB assay relative to control; assay type: functional; settings: MDA-MB-435, 48 h, read-out: GI; how it was run: as §1
[7] = Growth inhibition of human SR cells at 10 uM after 48 hrs by SRB assay relative to control; assay type: functional; settings: read-out: GI
How it was run: (§2)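 Primary screen across the full NCI 60 human tumour cell line panel, which covers nine tumour subpanels. A single dose of 10 μM was applied to each line, and growth was recorded for each cell line.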

[8] = Growth inhibition of human COLO205 cells at 10 uM after 48 hrs by SRB assay relative to control; assay type: functional; settings: COLO 205, 48 h, read-out: GI; how it was run: as §1
[9] = Growth inhibition of human M14 cells at 10 uM after 48 hrs by SRB assay relative to control; assay type: functional; settings: M14, 48 h, read-out: GI; how it was run: as §1
[10] = Growth inhibition of human HCC2998 cells at 10 uM after 48 hrs by SRB assay relative to control; assay type: functional; settings: HCC 2998, 48 h, read-out: GI; how it was run: as §1
[11] = Growth inhibition of human SW620 cells at 10 uM after 48 hrs by SRB assay relative to control; assay type: functional; settings: SW-620, 48 h, read-out: GI; how it was run: as §2
[12] = Growth inhibition of human SF295 cells at 10 uM after 48 hrs by SRB assay relative to control; assay type: functional; settings: SF-295, 48 h, read-out: GI; how it was run: as §1
Dihydrofolate reductase = biological target: T1, Dihydrofolate reductase (Bos taurus, UniProt P00376); experiment: Inhibition of bovine liver DHFR preincubated for 2 mins followed by addition of FH2 as substrate and NADPH
T1 sequence (P00376 whole entry): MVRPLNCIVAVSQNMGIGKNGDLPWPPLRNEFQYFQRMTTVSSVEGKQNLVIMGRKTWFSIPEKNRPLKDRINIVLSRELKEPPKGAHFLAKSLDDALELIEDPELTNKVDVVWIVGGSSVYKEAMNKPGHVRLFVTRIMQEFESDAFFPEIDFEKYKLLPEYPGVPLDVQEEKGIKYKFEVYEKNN

[13] = Growth inhibition of human KM12 cells at 10 uM after 48 hrs by SRB assay relative to control; assay type: functional; settings: KM12, 48 h, read-out: GI; how it was run: as §1
[14] = Growth inhibition of human MDA-MB-468 cells at 10 uM after 48 hrs by SRB assay relative to control; assay type: functional; settings: MDA-MB-468, 48 h, read-out: GI; how it was run: as §1
[15] = Growth inhibition of human OVCAR4 cells at 10 uM after 48 hrs by SRB assay relative to control; assay type: functional; settings: OVCAR-4, 48 h, read-out: GI; how it was run: as §1
[16] = Growth inhibition of human A498 cells at 10 uM after 48 hrs by SRB assay relative to control; assay type: functional; settings: A498, 48 h, read-out: GI; how it was run: as §1
[17] = Growth inhibition of human NCI-H522 cells at 10 uM after 48 hrs by SRB assay relative to control; assay type: functional; settings: NCI-H522, 48 h, read-out: GI; how it was run: as §1
[18] = Growth inhibition of human UACC257 cells at 10 uM after 48 hrs by SRB assay relative to control; assay type: functional; settings: UACC-257, 48 h, read-out: GI; how it was run: as §2
[19] = Growth inhibition of human NCI-322M cells at 10 uM after 48 hrs by SRB assay relative to control; assay type: functional; settings: read-out: GI; how it was run: as §1
[20] = Growth inhibition of human SK-MEL-5 cells at 10 uM after 48 hrs by SRB assay relative to control; assay type: functional; settings: SK-MEL-5, 48 h, read-out: GI; how it was run: as §2
[21] = Growth inhibition of human ACHN cells at 10 uM after 48 hrs by SRB assay relative to control; assay type: functional; settings: read-out: GI; how it was run: as §1
[22] = Growth inhibition of human SKOV3 cells at 10 uM after 48 hrs by SRB assay relative to control; assay type: functional; settings: SK-OV-3, 48 h, read-out: GI; how it was run: as §2
[23] = Growth inhibition of human SF268 cells at 10 uM after 48 hrs by SRB assay relative to control; assay type: functional; settings: SF-268, 48 h, read-out: GI; how it was run: as §1
[24] = Growth inhibition of human SNB75 cells at 10 uM after 48 hrs by SRB assay relative to control; assay type: functional; settings: SNB-75, 48 h, read-out: GI; how it was run: as §2
[25] = Growth inhibition of human OVCAR3 cells at 10 uM after 48 hrs by SRB assay relative to control; assay type: functional; settings: OVCAR-3, 48 h, read-out: GI; how it was run: as §1
[26] = Growth inhibition of human MCF7 cells at 10 uM after 48 hrs by SRB assay relative to control; assay type: functional; settings: MCF7, 48 h, read-out: GI; how it was run: as §1
[27] = Growth inhibition of human CNS cancer cells after 48 hrs by SRB assay; assay type: functional; settings: Cancer cell lines
How it was run: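 Five-log dose range against NCI tumor cell lines, monitoring GI50, TGI and LC50 for each cell line; MG-MID values derived across the panel; 5-fluorouracil positive control.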

Leukemia cell = experiment: Potency index, ratio of 5-fluorouracil GI50 to compound GI50 for human leukemia cells; assay type: functional
How it was run: (§3)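 GI50 for each cell line came from NCI panel testing over a 5-log dose range, with 5-fluorouracil tested alongside as the reference drug. The index relates the 5-fluorouracil GI50 to the compound GI50 within each tumour subpanel.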

Melanoma cell = experiment: Potency index, ratio of 5-fluorouracil GI50 to compound GI50 for human melanoma cells; assay type: functional; how it was run: as §3
[28] = Growth inhibition of human prostate cancer cells after 48 hrs by SRB assay; assay type: functional; settings: Cancer cell lines
How it was run: (§4)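 Follow-up NCI panel testing over a 5-log dose range for each cell line. GI50, TGI and LC50 were monitored, with 5-fluorouracil run as the positive control. Values are grouped by tumour subpanel.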

Cancer cell lines [29] = experiment: Potency index, ratio of 5-fluorouracil GI50 to compound GI50 for human colon cancer cells; assay type: functional; how it was run: as §3
Cancer cell lines [30] = experiment: Potency index, ratio of 5-fluorouracil GI50 to compound GI50 for human CNS cancer cells; assay type: functional; how it was run: as §3
[31] = Growth inhibition of human leukemia cells after 48 hrs by SRB assay; assay type: functional; settings: Leukemia cell; how it was run: as §4
Cancer cell lines [32] = experiment: Potency index, ratio of 5-fluorouracil GI50 to compound GI50 for human breast cancer cells; assay type: functional; how it was run: as §3
Cancer cell lines [33] = experiment: Potency index, ratio of 5-fluorouracil GI50 to compound GI50 for human ovarian cancer cells; assay type: functional; how it was run: as §3

## COc1ccc(CSc2nc3cc(OC)c(OC)cc3c(=O)n2-c2ccc(OC)cc2OC)cc1
[1]
  inhibition of growth at 10 µM: 17.4%
[2]
  inhibition of growth at 10 µM: 19.4%
[3]
  inhibition of growth at 10 µM: 36.3%
[4]
  inhibition of growth at 10 µM: 44.4%
[5]
  inhibition of growth at 10 µM: 14%
[6]
  inhibition of growth at 10 µM: 38%
[7]
  inhibition of growth at 10 µM: 40.6%
[8]
  inhibition of growth at 10 µM: < 10%
[9]
  inhibition of growth at 10 µM: < 10%
[10]
  inhibition of growth at 10 µM: < 10%
[11]
  inhibition of growth at 10 µM: < 10%
[12]
  inhibition of growth at 10 µM: 10.4%
Dihydrofolate reductase
  pIC50: 6.52
[13]
  inhibition of growth at 10 µM: 21.9%
[14]
  inhibition of growth at 10 µM: 25.7%
[15]
  inhibition of growth at 10 µM: 16.8%
[16]
  inhibition of growth at 10 µM: 41.4%
[17]
  inhibition of growth at 10 µM: 31.4%
[18]
  inhibition of growth at 10 µM: < 10%
[19]
  inhibition of growth at 10 µM: 19.4%
[20]
  inhibition of growth at 10 µM: 19.5%
[21]
  inhibition of growth at 10 µM: < 10%
[22]
  inhibition of growth at 10 µM: < 10%
[23]
  inhibition of growth at 10 µM: 13.7%
[24]
  inhibition of growth at 10 µM: < 10%
[25]
  inhibition of growth at 10 µM: < 10%
[26]
  inhibition of growth at 10 µM: 16.9%

## COc1ccc(-n2c(SCc3cc(OC)c(OC)c(OC)c3)nc3ccc(C)cc3c2=O)cc1
[1]
  inhibition of growth at 10 µM: 40.4%
[27]
  GI50: 30.9 µM
  LC50 (lethal concentration, 50% net cell kill): > 100 µM
  TGI: > 100 µM
[2]
  inhibition of growth at 10 µM: 66.4%
Leukemia cell
  RatioGI50: 2 - 10
Melanoma cell
  RatioGI50: 2 - 10
[28]
  GI50: 52.8 µM
  LC50 (concentration killing 50% of cells): > 100 µM
  TGI: > 100 µM
[3]
  inhibition of growth at 10 µM: < 10%
[4]
  inhibition of growth at 10 µM: 25%
[5]
  inhibition of growth at 10 µM: 38%
Cancer cell lines [29]
  RatioGI50: 2 - 10
[7]
  inhibition of growth at 10 µM: 77%
[8]
  inhibition of growth at 10 µM: 67.3%
[9]
  inhibition of growth at 10 µM: 46.2%
[10]
  inhibition of growth at 10 µM: 24.3%
[11]
  inhibition of growth at 10 µM: 50.7%
[12]
  inhibition of growth at 10 µM: 48.6%
Dihydrofolate reductase
  pIC50: 5.00
[13]
  inhibition of growth at 10 µM: 64.7%
Cancer cell lines [30]
  RatioGI50: 2 - 10
[14]
  inhibition of growth at 10 µM: 53.2%
[15]
  inhibition of growth at 10 µM: 32.8%
[16]
  inhibition of growth at 10 µM: 62%
[17]
  inhibition of growth at 10 µM: 60.7%
[31]
  GI50: 3.4 µM
  TGI: 90.2 µM
[31]; read-out: LC50 (the source's name)
  CC50: > 100 µM
[18]
  inhibition of growth at 10 µM: 22.7%
[19]
  inhibition of growth at 10 µM: 19.7%
Cancer cell lines [32]
  RatioGI50: 2 - 10
[20]
  inhibition of growth at 10 µM: 45.2%
[21]
  inhibition of growth at 10 µM: 33.3%
[22]
  inhibition of growth at 10 µM: 26.3%
[23]
  inhibition of growth at 10 µM: 19.4%
[24]
  inhibition of growth at 10 µM: 55.6%
Cancer cell lines [33]
  RatioGI50: 2 - 10
[25]
  inhibition of growth at 10 µM: 40.1%
[26]
  inhibition of growth at 10 µM: 75.2%
